Laboratory results from ChEMBL document CHEMBL1122670, “Synthesis of previously inaccessible quinazolines and 1,4-benzodiazepines as potential anticonvulsants” (J Med Chem, 1984).

What was measured:
[1] = test system: Mus musculus; assay: Effective dose (ED50) was determined (at 4hi)n sc Met (pentylenetetrazole) seizure threshold test; type: functional
Method in brief: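 ADD Program screen in mice. Doses of 30, 100, 300 and 600 mg/kg were given, four animals per dose, with tests at 30 min and at 4 h. sc Met endpoint: no threshold seizure (single clonic spasm of 5 s) after an sc convulsant dose 99 of pentylenetetrazol. Rotorod assessed acute neurotoxicity. ED50/TD50 were estimated graphically; Litchfield-Wilcoxon 95% confidence limits were added for selected cases.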

[2] = test system: Mus musculus; assay: Evaluated for seizure threshold test at a dose 300 mg/kg &MST is the metrazole seizure threshold to persistent clonus; type: functional
Method in brief: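 At 0.5 h (some at 1 or 4 h), 0.5% pentylenetetrazol in 0.9% NaCl with 0.001% heparin was infused into the tail vein at 6.31 μL/s. Time to 3 s persistent clonus (MST) or tonic flexion (MMT) was converted to mg/kg, reported as % change vs controls, Student's t test.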

[3] = Compound was determined in rotarod test and expressed as TD50; type: ADME, organism-based; conditions: mouse, in vivo
Method in brief: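 ADD Program screen in mice. Doses of 30, 100, 300 and 600 mg/kg were given, four animals per dose, with tests at 30 min and at 4 h. sc Met endpoint: no threshold seizure (single clonic spasm of 5 s) after an sc convulsant dose 99 of pentylenetetrazol. Rotorod assessed acute neurotoxicity.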

[4] = test system: Mus musculus; assay: Evaluated for seizure threshold test at a dose 300 mg/kg &MMT is the maximal metrazole threshold to tonic flexion.; type: functional
Method in brief: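 0.5% pentylenetetrazol (with 0.9% NaCl and 0.001% heparin) was infused into a lateral tail vein at 6.31 μL/s. Time to 3 s of persistent clonus (MST) or hindlimb tonic flexion (MMT) was converted to mg/kg infused. Tested at 0.5 h (some at 4 h or 1 h). Results are % change from controls, by Student's t test.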

Cc1cc2c(c(C#N)c1C)NC(=O)NC2c1ccccc1 (centres undefined)
ED50 [1]: 600 mg/kg | Change [2]: 36% | TD50 [3]: > 1000 mg/kg | Change [4]: 22%
